A short description of data set [1]: Oral bioavailability in mouse. The class given is ADME, organism-based. To be noted: in vivo.
A short description of data set [2]: Volume of distribution in mouse. The conditions noted are these: in vivo. Type of data set: ADME, organism-based.
Data set [3] is described as follows: (§1) Clearance in mouse. Type of data set: ADME, organism-based. To be noted: in vivo.
For a further data set, the species on record is Mus musculus. The data set is described as §1. Type of data set: ADME, organism-based. The conditions noted are these: in vivo.
For data set [4], the target named is T1, Cholesteryl ester transfer protein (Homo sapiens) (UniProt P11597).
T1 sequence (whole entry): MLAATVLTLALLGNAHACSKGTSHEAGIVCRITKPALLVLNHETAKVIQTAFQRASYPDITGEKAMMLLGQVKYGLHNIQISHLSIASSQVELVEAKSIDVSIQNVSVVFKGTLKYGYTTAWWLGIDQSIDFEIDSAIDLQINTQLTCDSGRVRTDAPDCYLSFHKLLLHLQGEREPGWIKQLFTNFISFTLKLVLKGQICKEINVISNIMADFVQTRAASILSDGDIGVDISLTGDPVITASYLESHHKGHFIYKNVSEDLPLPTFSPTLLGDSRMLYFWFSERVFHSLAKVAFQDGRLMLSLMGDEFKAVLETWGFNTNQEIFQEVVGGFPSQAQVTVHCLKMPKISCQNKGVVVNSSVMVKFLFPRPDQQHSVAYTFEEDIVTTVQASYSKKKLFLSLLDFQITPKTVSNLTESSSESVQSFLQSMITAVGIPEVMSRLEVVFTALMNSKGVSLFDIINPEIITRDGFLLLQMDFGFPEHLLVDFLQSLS
The data set can be described thus: Inhibition of CETP-mediated BODIPY-labeled cholesteryl ester transfer at 100 uM after 45 mins by FRET analysis.

The target in data set [5] is T2, Cholesteryl ester transfer protein (Homo sapiens, UniProt P11597).
T2 sequence (P11597 whole entry): T1 sequence (whole entry)
The data set can be described thus: Inhibition of CETP-mediated BODIPY-labeled cholesteryl ester transfer after 45 mins by FRET analysis. The procedure, abridged: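 Fluorescence transfer assay of cholesteryl ester transfer by CETP. IC50 taken from 10-point titrations, reported as the average of three or more titrations, the average of two, or a single titration.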

These results are taken from ChEMBL document CHEMBL1949640, “Discovery of substituted biphenyl oxazolidinone inhibitors of cholesteryl ester transfer protein” (ACS Med Chem Lett, 2011).

What is called bioavailability is dose-corrected exposure relative to a reference, in per cent. A low value points to poor availability. One may read the Vd as the apparent volume that relates the amount in the body to the concentration in plasma or blood. By clearance is commonly meant the volume of plasma or blood freed of the substance per unit of time. A lower clearance goes with inefficient removal. A word on the inhibition: it is the drop in the measured response relative to a control, in per cent. Low readings indicate little suppression, high ones strong suppression. One may read the IC50 as the concentration that gives 50% inhibition. High values mean weaker potency, low ones greater potency.

In turn, `COC(=O)N(Cc1cc(C(F)(F)F)cc(C(F)(F)F)c1)Cc1cc(C(F)(F)F)ccc1-c1cc(C(C)C)ccc1OC` yielded a bioavailability in data set [1] of 5%. The same compound registered a distribution volume (Vd) in data set [2] of 3.3 L/kg. Besides, the clearance in data set [3] was 12.8 mL/min/kg.
In data set [1], `COc1ccc(C(C)C)cc1-c1ccc(C(F)(F)F)cc1CN1C[C@@H](c2cc(C(F)(F)F)cc(C(F)(F)F)c2)OC1=O` gave a bioavailability of 4%. In data set [2], this compound yielded a Vd of 3.4 L/kg. The compound further came in with a clearance in the data set filed under Mus musculus of 31.6 mL/min/kg.
For `COc1ccc(C(C)C)cc1-c1ccc(C(F)(F)F)cc1CN1C[C@H](c2cc(C(F)(F)F)cc(C(F)(F)F)c2)OC1=O`, the inhibition in data set [4] is under 50%.
In data set [5], `COc1ccc(C(C)C)cc1-c1ccc(C(F)(F)F)cc1CN1C[C@H](c2ccccc2)OC1=O` showed an IC50 of 37.2 µM.
On the same count and under the same terms, to `COC(=O)N(Cc1ccccc1)Cc1cc(C(F)(F)F)ccc1-c1cc(C(C)C)ccc1OC` belongs 27.3 µM.
The same measure, in the same setting: to `COc1ccc(C(C)C)cc1-c1ccc(C(F)(F)F)cc1CN1C(=O)OCC1c1cc(C(F)(F)F)cc(C(F)(F)F)c1` (racemic) belongs 14.2 µM; to `COc1ccc(C(C)C)cc1-c1ccc(C(F)(F)F)cc1CN1CC(c2cc(C(F)(F)F)cc(C(F)(F)F)c2)OC1=O` (racemic), 0.133 µM; to `COc1ccc(C(C)C)cc1-c1ccc(C(F)(F)F)cc1CN1C[C@@H](c2ccccc2)OC1=O`, 0.293 µM.
